Results: ChEMBL document CHEMBL4699454, “Mechanistic insights into the activation of ester prodrugs of 666-15” (Bioorg Med Chem Lett, 2020)

Key:
[1] = Aqueous solubility of the compound in distilled de-ionized water; assay type: physicochemical
[2] = Inhibition of CREB (unknown origin) expressed in HEK293T cells transfected with pCRE-RLuc assessed as inhibition of forskolin-induced CREB transcription activity by luciferase reporter gene assay; assay type: cell-based; conditions: Homo sapiens, HEK-293T
How it was run: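 HEK293T cells transiently transfected with pCRE-RLuc (Renilla luciferase under CREB control), treated with graded compound concentrations, then stimulated with forskolin to raise CREB phosphorylation; luciferase signal read. IC50 = concentration halving reporter transcription; mean ± SD of at least two experiments in triplicate. Prodrug stocks in DMF, parent in DMSO.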

MDA-MB-468 = assay: Antiproliferative activity against human MDA-MB-468 cells assessed as inhibition of cell growth incubated for 72 hrs by MTT assay; assay type: functional
How it was run: (§1)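 MTT viability read-out after 72 h exposure of TNBC cells to increasing compound concentrations. GI50 = concentration giving 50% growth inhibition; mean ± SD from at least two independent experiments run in duplicate. Stocks of the ester prodrugs prepared in DMF, parent compound stocks in DMSO.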

[3] = Stability of the compound in DMEM at 200 uM incubated for 5 to 30 mins in presence of 10% FBS by HPLC analysis; conditions: time min 5-30
How it was run: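 Compound at 200 μM incubated in DMEM with 10% FBS at 37 °C; aliquots withdrawn at various time points and analysed by HPLC, peaks assigned by comparison with authentic reference samples.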

[4] = Stability of the compound in DMSO; assay type: physicochemical
MDA-MB-231 = assay: Antiproliferative activity against human MDA-MB-231 cells assessed as inhibition of cell growth incubated for 72 hrs by MTT assay; assay type: functional; how it was run: as §1
[5] = Ratio of GI50 for human MDA-MB-231 cells to GI50 for human MDA-MB-468 cells assessed as cell growth inhibition measured after 72 hrs by MTT assay; assay type: functional

Row | solubility [1] | IC50 [2] | GI50 (MDA-MB-468) | Stabilty [4] | GI50 (MDA-MB-231) | SMILES | Stability [3] | Ratio IC50 [5]
1 | < 0.5 mg/mL | – | – | – | – | Cl.NCCCOc1cc2ccccc2cc1C(=O)NCCOc1cc2ccccc2cc1C(=O)Nc1ccc(Cl)cc1O | – | –
2 | > 100 mg/mL | 0.25 µM | 0.032 µM | Unstable | 0.67 µM | Cl.Cl.NCCCOc1cc2ccccc2cc1C(=O)Nc1ccc(Cl)cc1OC(=O)c1cc2ccccc2cc1OCCN | Unstable | 10
3 | – | 0.26 µM | 0.045 µM | Unstable | 0.54 µM | NCCCOc1cc2ccccc2cc1C(=O)Oc1cc(Cl)ccc1NC(=O)c1cc2ccccc2cc1OCCN | – | 10
